According to publication PMC3658146 (Clinical cancer research : an official journal of the …, 2013):
Where “and” joins values, the source holds several entries; their conditions need not be identical. Identical values can stand only once. Like-named read-outs stand apart in the source and are kept apart here. One block for each compound: values may come before it.

Key:
[1] = Urinary recovery of IPdR and metabolites after a single oral dose of IPdR; type: in vivo, human (patients with advanced malignancies); details: patients receiving 2400 mg of IPdR
How it was run: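 Urine was collected pre-dose and then at each void over 24 h, with volumes recorded and aliquots stored at −80°C. Samples underwent liquid–liquid extraction and LC–MS/MS for IPdR, IdUrd, IP and IUra, with BrdUrd and BrUra as internal standards. Calibration covered 0.1–50 μM in patient pre-dose urine. Samples above 50 μM were diluted 1:10 and reanalyzed. The quantitation limit was 0.1 μM for IPdR and IdUrd and 0.25 μM for IP and IUra.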

[2] = Plasma pharmacokinetics after a single oral dose of IPdR; type: in vivo, human (patients with advanced malignancies)
How it was run: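 Patients received a single oral dose of 150, 300, 600, 1200 or 2400 mg, with one patient per level and 6 at 2400 mg. Blood was drawn pre-dose and at 5, 15, 30 min and 1, 2, 4, 10, 24 h, and plasma was kept at −80°C. After solvent deproteinization, IPdR, IdUrd, IP and IUra were measured by C18 LC–MS/MS. BrdUrd and BrUra served as internal standards, with calibration at 0.1–50 μM in control plasma.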

ovarian cancer = details: patients with ovarian cancer, intraperitoneal IdUrd; cited from earlier work
anaplastic astrocytoma = details: patients with anaplastic astrocytoma, radiation combined with IdUrd; cited from earlier work
[3] = clinical, reason for c.i.v. infusion; cited from earlier work
tumor = details: c.i.v. IdUrd; cited from earlier work
[4] = system: dihydropyrimidine dehydrogenase; details: stated without reference; cited from earlier work
[5] = mice, oral IPdR, sustained for at least 6 hours; cited from earlier work
[6] = rats, for 28 days; cited from earlier work
[7] = Safety assessment for 14 days after a single oral dose of IPdR; type: in vivo, human (patients with advanced malignancies); details: single oral dose 150-2400 mg, 10 patients, 14 days follow-up
How it was run: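 After a single oral dose on day 1 (150–2400 mg), patients were followed for 14 days. Complete blood counts with differential and serum chemistries were done at baseline, day 2 and day 14, with grading by CTCAE v4.0. Significant toxicity was defined as a drug-related event within 14 days at grade ≥2 non-hematologic (excluding correctable electrolytes), grade ≥2 thrombocytopenia, or grade ≥3 anemia/leucopenia/neutropenia. Each next patient enrolled only after the prior one completed 2 weeks.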

[8] = rats, oral IPdR, sustained for at least 6 hours; cited from earlier work
[9] = athymic mice, ≤ 1500 mg/kg/day for 6 to 14 days; cited from earlier work

detection in urine samples [1]: detectable
SMILES: O=c1ncc(I)c[nH]1 [IP, 5-iodo-2-pyrimidinone]

AUC ([2]; human, plasma, po, 150 mg): 1.7 µM·h
Cmax ([2]; human, plasma, po, 150 mg): 800 nM
AUC ([2]; human, plasma, po, 300 mg): 0.3 µM·h
Cmax ([2]; human, plasma, po, 300 mg): 300 nM
AUC ([2]; human, plasma, po, 600 mg): 3.2 µM·h
Cmax ([2]; human, plasma, po, 600 mg): 1800 nM
AUC ([2]; human, plasma, po, 1200 mg): 4.7 µM·h
Cmax ([2]; human, plasma, po, 1200 mg): 2100 nM
AUC ([2]; human, plasma, po, 2400 mg): 12.2 µM·h
Cmax ([2]; human, plasma, po, 2400 mg): 4000 nM
half-life ([2]; human, plasma, po, 2400 mg): 1.5 h
time of peak IdUrd plasma level after IPdR administration ([2]; single oral IPdR 2400 mg, 6 patients, mean ± SD): 1.67 ± 1.21 h
detection in urine samples [1]: detectable
SMILES: O=c1[nH]c(=O)n([C@H]2C[C@H](O)[C@@H](CO)O2)cc1I [IdUrd, 5-iodo-2′-deoxyuridine, reference compound]
effect on ascites (ovarian cancer): disappearance of ascites
median survival (anaplastic astrocytoma): 3.2 years
patients surviving at 5 years (anaplastic astrocytoma): 33%
half-life [3]: in the order of minutes
patients with tumor shrinkage (tumor): 6 out of 11

concentration at 10 hours ([2]; human, plasma, oral, 2400 mg): ~100000 nM
AUC ([2]; human, plasma, po, 150 mg): 1 µM·h
Cmax ([2]; human, plasma, po, 150 mg): 200 nM
AUC ([2]; human, plasma, po, 300 mg): 4.5 µM·h
Cmax ([2]; human, plasma, po, 300 mg): 800 nM
AUC ([2]; human, plasma, po, 600 mg): 17.2 µM·h
Cmax ([2]; human, plasma, po, 600 mg): 4500 nM
AUC ([2]; human, plasma, po, 1200 mg): 103 µM·h
Cmax ([2]; human, plasma, po, 1200 mg): 34200 nM
AUC ([2]; human, plasma, po, 2400 mg): 1060 µM·h
Cmax ([2]; human, plasma, po, 2400 mg): 133000 nM
time of peak IUra plasma level post IPdR administration ([2]; single oral IPdR 2400 mg): 3.3 ± 1.0 hours and 3.3 (± 1.0) hours
detection in urine samples [1]: detectable
share of the metabolites measured in urine ([1]; 24 hours): 90 ± 13%
SMILES: O=c1[nH]cc(I)c(=O)[nH]1 [IUra, 5-iodouracil]
effect on the enzyme dihydropyrimidine dehydrogenase [4]: inhibits

SMILES: O=c1ncc(I)cn1[C@H]1C[C@H](O)[C@@H](CO)O1 [IPdR, 5-iodo-2-pyrimidinone-2′-deoxyribose]
plasma concentrations of IPdR [5]: > 100000 nM
IPdR AUC ([2]; plasma, single oral IPdR 150 mg, one patient): 3.4 μM-hr
IPdR AUC ([2]; plasma, single oral IPdR 600 mg, one patient): 8.3 μM-hr
IPdR AUC ([2]; plasma, single oral IPdR 1200 mg, one patient): 0.7 μM-hr
IPdR AUC ([2]; plasma, single oral IPdR 2400 mg, mean of 6 patients): 15.6 μM-hr
Cmax ([2]; read-out: IPdR Cmax, plasma, single oral IPdR 150 mg, one patient): 600 nM
Cmax ([2]; read-out: IPdR Cmax, plasma, single oral IPdR 600 mg, one patient): 930 nM
Cmax ([2]; read-out: IPdR Cmax, plasma, single oral IPdR 1200 mg, one patient): 950 nM
Cmax ([2]; read-out: IPdR Cmax, plasma, single oral IPdR 2400 mg, mean of 6 patients): 4300 nM
tolerable dose for repeat dose studies [6]: 2000 mg/kg/day
dose recovered in urine over 24 hours ([1]; IPdR and metabolites): Twelve
detection in urine samples [1]: detectable
drug-related adverse events [7]: no drug-related adverse events
plasma concentrations of IPdR [8]: > 100000 nM
toxicities after daily oral doses [9]: no significant toxicities
